# Results reported in ChEMBL document CHEMBL5385965, “Discovery of novel positive allosteric modulators targeting GluN1/2A NMDARs as anti-stroke therapeutic agents” (RSC Med Chem, 2024).
# Activity calls are given as the source filed them. The calls are words filed in the database; no cut-off is given here.
# What was measured:
# PC-12 [1] = assay: Neuroprotective activity against glutamate-induced excitotoxicity in rat PC12 cells assessed as cell viability at 1 uM preincubated for 4 hrs followed by glutamate treatment for 24 hrs by CCK8 assay (reference value: 43.19 +/- 2.98 %); assay type: functional; conditions: time 28 hrs, read-out: Activity
# PC-12 [2] = assay: Neuroprotective activity against glutamate-induced excitotoxicity in rat PC12 cells assessed as cell viability at 10 uM preincubated for 4 hrs followed by glutamate treatment for 24 hrs by CCK8 assay (reference value: 43.75 +/- 2.04 %); assay type: functional; conditions: time 28 hrs, read-out: Activity
# HT-22 [3] = assay: Neuroprotective activity against glutamate-induced excitotoxicity in mouse HT-22 cells assessed as cell viability at 0.1 uM preincubated for 4 hrs followed by glutamate treatment for 24 hrs by CCK8 assay (reference value: 30.31 +/- 2.02 %); assay type: functional; conditions: time 28 hrs, read-out: Activity
# HT-22 [4] = assay: Neuroprotective activity against glutamate-induced excitotoxicity in mouse HT-22 cells assessed as cell viability at 10 uM preincubated for 4 hrs followed by glutamate treatment for 24 hrs by CCK8 assay (reference value: 34.80 +/- 4.02 %); assay type: functional; conditions: time 28 hrs, read-out: Activity
# [5] = target: T1, Glutamate NMDA receptor; GRIN1/GRIN2B (Homo sapiens) (UniProt Q05586+Q13224); assay: Positive allosteric modulation of GluN1/N2B (unknown origin) transfected in HEK293 cells assessed as potentiation of Glu/Gly-induced calcium influx by Cal-520 AM dye based assay; assay type: cell-based
# In short: (§1)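 HEK293 cells were co-transfected 1:1 with GluN1 plus GluN2A or GluN2B at 90% confluence and seeded 40 000/well on poly-D-lysine plates overnight. Cells were loaded with Cal-520 AM for 1.5 h at 37 °C, and compounds were tested at 10 μM. Responses to Glu (2 mM)/Gly (100 μM) were recorded in HEPES-buffered Tyrode's (pH 7.2) at Ex 485/Em 515 nm every 1.6 s, expressed as area under the FMAX/F0 curve.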
# HT-22 [6] = assay: Neuroprotective activity against glutamate-induced excitotoxicity in mouse HT-22 cells assessed as cell viability at 1 uM preincubated for 4 hrs followed by glutamate treatment for 24 hrs by CCK8 assay (reference value: 35.56 +/- 2.12 %); assay type: functional; conditions: time 28 hrs, read-out: Activity
# [7] = Cytotoxicity against rat PC12 cells assessed as cell viability at 10 uM incubated for 4 hrs by CCK8 assay relative to control; assay type: toxicity, cell-based, PC-12; conditions: read-out: Activity
# PC-12 [8] = assay: Neuroprotective activity against glutamate-induced excitotoxicity in rat PC12 cells assessed as cell viability at 0.1 uM preincubated for 4 hrs followed by glutamate treatment for 24 hrs by CCK8 assay (reference value: 44.89 +/- 2.08 %); assay type: functional; conditions: time 28 hrs, read-out: Activity
# Mus musculus [9] = assay: Neuroprotective activity against tMCAO-reperfusion induced nerve injury in C57BL/6 mouse model assessed as reduction in volume of ischemia cerebral infarction at 5 mg/kg, ip measured after 22 hrs by TTC staining based analysis relative to control; assay type: functional; parameters: scale not given: the % may be the effect or the level left
# [10] = target: Glutamate NMDA receptor; GRIN1/GRIN2A (Homo sapiens) (UniProt Q05586+Q12879); assay: Positive allosteric modulation of GluN1/N2A (unknown origin) transfected in HEK293 cells assessed as potentiation of Glu/Gly-induced calcium influx by Cal-520 AM dye based assay; assay type: cell-based; conditions: filed as positive allosteric modulator; in short: as §1
# Mus musculus [11] = assay: Neuroprotective activity against tMCAO-reperfusion induced nerve injury in C57BL/6 mouse model assessed as reduction in volume of ischemia cerebral infarction at 10 mg/kg, ip measured after 22 hrs by TTC staining based analysis relative to control; assay type: functional; parameters: scale not given: the % may be the effect or the level left
# Mus musculus [12] = assay: Neuroprotective activity against tMCAO-reperfusion induced nerve injury in C57BL/6 mouse model assessed as reduction in volume of ischemia cerebral infarction at 5 mg/kg, ip measured after 22 hrs by TTC staining based analysis (reference value: 130.60 +/- 9.93 mm3); assay type: functional
# Mus musculus [13] = assay: Neuroprotective activity against tMCAO-reperfusion induced nerve injury in C57BL/6 mouse model assessed as recovery of neurological deficit score at 5 to 10 mg/kg, ip measured after 22 hrs; assay type: functional, organism-based; conditions: dose 5-10 mg/kg
# In short: (§2)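 Male C57BL/6 mice (6–8 weeks, 18–22 g) were randomized and given 1, 5 or 10 mg/kg i.p. in 5% DMSO, 20% PEG300, 5% Tween-80 in saline. Under isoflurane, the left MCA was occluded with a nylon monofilament for 1.5 h, then reperfused, with body temperature held at 37 °C. Neurological scores were taken after tMCAO. n=6, mean ± SD, one-way ANOVA with Dunnett's test vs vehicle.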
# Mus musculus [14] = assay: Neuroprotective activity against tMCAO-reperfusion induced nerve injury in C57BL/6 mouse model assessed as reduction in volume of ischemia cerebral infarction at 10 mg/kg, ip measured after 22 hrs by TTC staining based analysis (reference value: 130.60 +/- 9.93 mm3); assay type: functional
# [15] = target: Glutamate NMDA receptor; GRIN1/GRIN2A/GRIN2B (Homo sapiens) (UniProt Q05586+Q12879+Q13224); assay: Positive allosteric modulation of GluN1/N2A/N2B (unknown origin) transfected in HEK293 cells assessed as potentiation of Glu/Gly-induced calcium influx by Cal-520 AM dye based assay; assay type: cell-based
# [16] = target: T1, Glutamate NMDA receptor; GRIN1/GRIN2B (Homo sapiens); assay: […] of GluN1/N2B (unknown origin) transfected in HEK293 cells assessed as potentiation of Glu/Gly-induced calcium influx by Cal-520 AM dye based assay; assay type: cell-based; in short: as §1
# Mus musculus [17] = assay: Neuroprotective activity against tMCAO-reperfusion induced nerve injury in C57BL/6 mouse model assessed as recovery of neurological deficit score at 10 mg/kg, ip measured after 22 hrs; assay type: functional, organism-based; in short: as §2
Structure (SMILES),viability at 1 µM (PC-12 [1]) [%],viability at 10 µM (PC-12 [2]) [%],viability at 0.1 µM (HT-22 [3]) [%],viability at 10 µM (HT-22 [4]) [%],Activity [5],viability at 1 µM (HT-22 [6]) [%],"viability at 4 h, 10 µM [7] [%]",viability at 0.1 µM (PC-12 [8]) [%],other results
COc1cc(/C=C/C(=O)NCC(O)c2ccc(O)cc2)ccc1O (configuration not stated),66.5,62.8,42.7,39.6,inactive,77.6,96.6,64.2,
COc1cc(OC/C=C(\C)CCC=C(C)C)c2ccc(=O)oc2c1,69,70.1,34.9,41.4,inactive,69,74.7,67.4,
COc1ccc(C(O)CNC(=O)/C=C/c2ccccc2)cc1 (configuration not stated),,,,,inactive,,,,Activity (Mus musculus [9]): 30.68%; Activity [10]: Dose-Dependent Effect; Activity (Mus musculus [11]): 42.7%; Activity (Mus musculus [12]): 90.53 mm3; Activity (Mus musculus [13]): Active; Activity (Mus musculus [14]): 74.83 mm3; Activity [15]: inactive
C=CCc1ccc(O)c(-c2ccc(O)c(CC=C)c2)c1,,,,,inactive,,,,Activity [16]: Active
CC(C)=CCC/C(C)=C/COc1c2ccoc2cc2oc(=O)ccc12,,,,,inactive,,,,
CC(C)=CCC/C(C)=C/COc1ccc2ccc(=O)oc2c1,,,,,inactive,,,,
CC(Cc1ccc(O)c(O)c1)C(C)Cc1ccc(O)c(O)c1 (configuration not stated),,,,,inactive,,,,
CCCCCCC/C=C/C(=O)CCc1ccc(O)c(OC)c1,,,,,inactive,,,,
CCN(CC)CCCC(C)Nc1ccnc2cc(Cl)ccc12 (configuration not stated),,,,,inactive,,,,
COc1cc(/C=C/C(=O)NCCc2ccc(O)cc2)cc(OC)c1O,,,,,inactive,,,,
COc1cc(/C=C/C(=O)NCCc2ccc(O)cc2)ccc1O,,,,,inactive,,,,
COc1cc(C(=O)OCCCCNC(=N)N)cc(OC)c1O,,,,,inactive,,,,
C[C@H](CCc1ccc(O)cc1)NCCc1ccc(O)c(O)c1,,,,,inactive,,,,
O=C(/C=C/c1ccc(O)c(O)c1)OC(Cc1ccc(O)c(O)c1)C(=O)O (configuration not stated),,,,,inactive,,,,
O=C(CCCCc1ccc2c(c1)OCO2)N1CCCCC1,,,,,inactive,,,,
O=C(CCc1ccccc1)C[C@@H](O)/C=C/c1ccccc1,,,,,inactive,,,,
C=CCN1C[C@H](C(=O)N(CCCN(C)C)C(=O)NCC)C[C@@H]2c3cccc4[nH]cc(c34)C[C@H]21 [CABERGOLINE],68.2,87.5,37.7,37.4,inactive,73.8,94.8,63.9,
COc1cc(CNC(=O)CCCCCCC(C)C)ccc1O [DIHYDROCAPSAICIN],76.1,102,32.6,43.3,inactive,95.4,104,66.1,
CC1=NN(c2ccccc2)C(=O)C1 [EDARAVONE],,,,,,,,,Activity (Mus musculus [14]): 68.04 mm3; Activity (Mus musculus [17]): Active
COc1cc(CCC(=O)CC(O)CCc2ccc(O)c(OC)c2)ccc1O (configuration not stated) [HEXAHYDROCURCUMIN],52.4,66.5,41.4,42.9,inactive,103,73.3,66,Activity [10]: Active
COC(=O)[C@@H](Cc1ccc(O)c(O)c1)OC(=O)/C=C/c1ccc(O)c(O)c1 [METHYL ROSMARINATE],75.2,53.6,46.3,25.6,inactive,80.4,69.6,74.1,
O=C(/C=C/C=C/c1ccc2c(c1)OCO2)N1CCCCC1 [PIPERINE],57.3,35.2,36.5,24.5,inactive,87.8,98.3,66.2,
COCCCOc1ccnc(C[S+]([O-])c2nc3ccccc3[nH]2)c1C (configuration not stated) [RABEPRAZOLE],66.7,60.9,39.9,16,inactive,76.5,93.2,64.7,
N[C@@H](CC(=O)N1CCn2c(nnc2C(F)(F)F)C1)Cc1cc(F)c(F)cc1F [SITAGLIPTIN],69.5,77.8,24.8,52.4,inactive,71,95.5,62.6,
